# From ChEMBL document CHEMBL5705905, “Pharmacological targeting of kinases MST1 and MST2 augments tissue repair and regeneration” (Sci Transl Med, 2016)
# Active and inactive are the calls of the source. No cut-off for these calls is given here.
# Experiments:
# [1] = target: T1, Serine/threonine-protein kinase 3 (Homo sapiens, UniProt Q13188); assay: Inhibition of recombinant His-tagged full-length MST2 (unknown origin) expressing in Escherichia coli assessed as MOB1a phosphorylation level incubated for 30 min in the presence of 10 uM ATP by immunoblot analysis
# T1 sequence (Q13188 whole entry): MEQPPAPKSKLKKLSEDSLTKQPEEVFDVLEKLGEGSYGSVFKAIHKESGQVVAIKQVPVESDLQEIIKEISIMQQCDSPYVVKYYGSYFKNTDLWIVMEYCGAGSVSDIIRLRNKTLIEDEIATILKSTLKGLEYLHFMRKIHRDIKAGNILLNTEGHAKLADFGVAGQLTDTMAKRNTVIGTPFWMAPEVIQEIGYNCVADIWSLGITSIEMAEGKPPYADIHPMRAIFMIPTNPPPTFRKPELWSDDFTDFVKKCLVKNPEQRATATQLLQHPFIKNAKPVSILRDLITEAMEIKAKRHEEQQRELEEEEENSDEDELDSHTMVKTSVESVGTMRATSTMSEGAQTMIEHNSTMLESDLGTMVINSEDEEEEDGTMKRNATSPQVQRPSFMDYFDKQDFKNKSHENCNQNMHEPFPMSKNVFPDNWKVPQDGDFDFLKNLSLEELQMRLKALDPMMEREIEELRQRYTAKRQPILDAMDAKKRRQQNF
# [2] = target: Atypical kinase COQ8B, mitochondrial (Homo sapiens) (UniProt Q96D53); assay: Inhibition of ADCK4 (unknown origin) assessed as remaining activity at 1 uM by Kinome scan method relative to control
# Procedure, shortened: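 Active-site-dependent competition-binding (KINOMEscan) panel of 468 kinases, test compound at 1 μM (from a 10 mM DMSO stock). Read-out is ctrl% = (test signal − positive control signal)/(negative control signal − positive control signal) × 100. DMSO is the negative control (100%) and a control compound is the positive control (0%). Lower ctrl% means tighter binding.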
# [3] = target: Cyclin-dependent kinase-like 5 (Homo sapiens) (UniProt O76039); assay: Inhibition of CDKL5 (unknown origin) assessed as remaining activity at 1 uM by Kinome scan method relative to control
# Procedure, shortened: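 Active-site-dependent competition-binding profiling (KINOMEscan) at 1 μM against a 468-kinase panel; compound supplied from a 10 mM DMSO stock. Read-out is ctrl% = (test signal − positive control signal)/(negative control signal − positive control signal) × 100. DMSO is the negative control (100%) and a control compound the positive control (0%). Lower ctrl% means tighter binding.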
# [4] = target: Serine/threonine-protein kinase DCLK3 (Homo sapiens) (UniProt Q9C098); assay: Inhibition of DCAMKL3 (unknown origin) assessed as remaining activity at 1 uM by Kinome scan method relative to control
# [5] = target: Receptor tyrosine-protein kinase erbB-4 (Homo sapiens) (UniProt Q15303); assay: Inhibition of ERBB4 (unknown origin) assessed as remaining activity at 1 uM by Kinome scan method relative to control
# [6] = target: Mitogen-activated protein kinase 4 (Homo sapiens) (UniProt P31152); assay: Inhibition of ERK4 (unknown origin) assessed as remaining activity at 1 uM by Kinome scan method relative to control
# [7] = target: Fibroblast growth factor receptor 2 (Homo sapiens) (UniProt P21802); assay: Inhibition of FGFR2 (unknown origin) assessed as remaining activity at 1 uM by Kinome scan method relative to control
# [8] = target: Glycogen synthase kinase-3 beta (Homo sapiens) (UniProt P49841); assay: Inhibition of GSK3beta (unknown origin) assessed as remaining activity at 1 uM by Kinome scan method relative to control
# [9] = target: Mitogen-activated protein kinase kinase kinase kinase 4 (Homo sapiens) (UniProt O95819); assay: Inhibition of MAP4K4 (unknown origin) assessed as remaining activity at 1 uM by Kinome scan method relative to control
# [10] = target: Dual specificity mitogen-activated protein kinase kinase 1 (Homo sapiens) (UniProt Q02750); assay: Inhibition of MEK1 (unknown origin) assessed as remaining activity at 1 uM by Kinome scan method relative to control
# [11] = target: Serine/threonine-protein kinase mTOR (Homo sapiens) (UniProt P42345); assay: Inhibition of MTOR (unknown origin) assessed as remaining activity at 1 uM by Kinome scan method relative to control
# [12] = target: Serine/threonine-protein kinase NIM1 (Homo sapiens) (UniProt Q8IY84); assay: Inhibition of NIM1 (unknown origin) assessed as remaining activity at 1 uM by Kinome scan method relative to control
# [13] = target: Mitogen-activated protein kinase 14 (Homo sapiens) (UniProt Q16539); assay: Inhibition of P38alpha (unknown origin) assessed as remaining activity at 1 uM by Kinome scan method relative to control
# [14] = target: Phosphatidylinositol 4,5-bisphosphate 3-kinase catalytic subunit alpha isoform (Homo sapiens) (UniProt P42336); assay: Inhibition of PIK3CA (unknown origin) assessed as remaining activity at 1 uM by Kinome scan method relative to control
# [15] = target: Phosphatidylinositol 5-phosphate 4-kinase type-2 beta (Homo sapiens) (UniProt P78356); assay: Inhibition of PIP5K2B (unknown origin) assessed as remaining activity at 1 uM by Kinome scan method relative to control
# [16] = target: SNF-related serine/threonine-protein kinase (Homo sapiens) (UniProt Q9NRH2); assay: Inhibition of SNRK (unknown origin) assessed as remaining activity at 1 uM by Kinome scan method relative to control
# [17] = target: Testis-specific serine/threonine-protein kinase 3 (Homo sapiens) (UniProt Q96PN8); assay: Inhibition of TSSK3 (unknown origin) assessed as remaining activity at 1 uM by Kinome scan method relative to control
# [18] = target: Serine/threonine-protein kinase VRK2 (Homo sapiens) (UniProt Q86Y07); assay: Inhibition of VRK2 (unknown origin) assessed as remaining activity at 1 uM by Kinome scan method relative to control
# Aurora kinase A = Aurora kinase A (Homo sapiens, UniProt O14965); assay: Inhibition of AURKA (unknown origin) in presence of ATP by enzymatic assay
# HepG2 = assay: Inhibition of Flag-tagged MST1 D109A mutant (unknown origin) in human HepG2 cells assessed as MOB1 phosphorylation level at 0.3 to 10 uM by immunoblot analysis; type: cell-based; details: dose 0.3-10 µM
# [19] = Oral bioavailability in male Sprague-Dawley rat at 10 mg/kg measured for 24 hrs by LC-MS/MS analysis; type: ADME, organism-based; details: in vivo
# Mus musculus = assay: Protection against Mst1fl/fl Mst2fl/fl-Alb-Cre double knockout mouse assessed as Ki67-positive cells at 1 mg/kg, ip administrated twice a day for 2 days measured after 36 hrs by immunohistochemical staining; type: functional, organism-based; details: Liver, time 2.0 day
# [20] = Toxicity in DSS-induced mouse assessed as body weight loss at 1 mg/kg, ip administrated daily for over 1 to 21 days; type: organism-based; details: in vivo, time 1-21 day
# Procedure, shortened: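 Colitis was induced with oral DSS on days 1–7, with vehicle or 1 mg/kg i.p. daily, n = 12 per group. Body weight was recorded over days 1–21 as a percentage of day 1; means ± SD, Student's t test per time point.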
# Chain of Atypical kinase COQ8B, mitochondrial (Homo sapiens) (Q96D53 whole entry): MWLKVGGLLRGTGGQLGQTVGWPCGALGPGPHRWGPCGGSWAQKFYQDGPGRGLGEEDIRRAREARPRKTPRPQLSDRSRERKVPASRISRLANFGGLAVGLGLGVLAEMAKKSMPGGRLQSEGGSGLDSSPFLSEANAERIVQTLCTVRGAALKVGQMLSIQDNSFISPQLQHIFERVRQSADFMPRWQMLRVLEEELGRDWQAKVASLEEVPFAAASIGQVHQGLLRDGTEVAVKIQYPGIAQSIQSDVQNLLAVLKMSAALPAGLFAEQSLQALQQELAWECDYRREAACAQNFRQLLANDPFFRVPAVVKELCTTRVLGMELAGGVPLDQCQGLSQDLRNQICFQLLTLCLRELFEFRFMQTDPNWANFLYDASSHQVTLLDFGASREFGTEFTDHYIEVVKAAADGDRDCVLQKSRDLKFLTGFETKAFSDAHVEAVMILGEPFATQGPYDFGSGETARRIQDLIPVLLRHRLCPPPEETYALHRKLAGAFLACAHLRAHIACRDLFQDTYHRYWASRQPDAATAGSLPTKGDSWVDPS
# Chain of Cyclin-dependent kinase-like 5 (Homo sapiens) (O76039 whole entry): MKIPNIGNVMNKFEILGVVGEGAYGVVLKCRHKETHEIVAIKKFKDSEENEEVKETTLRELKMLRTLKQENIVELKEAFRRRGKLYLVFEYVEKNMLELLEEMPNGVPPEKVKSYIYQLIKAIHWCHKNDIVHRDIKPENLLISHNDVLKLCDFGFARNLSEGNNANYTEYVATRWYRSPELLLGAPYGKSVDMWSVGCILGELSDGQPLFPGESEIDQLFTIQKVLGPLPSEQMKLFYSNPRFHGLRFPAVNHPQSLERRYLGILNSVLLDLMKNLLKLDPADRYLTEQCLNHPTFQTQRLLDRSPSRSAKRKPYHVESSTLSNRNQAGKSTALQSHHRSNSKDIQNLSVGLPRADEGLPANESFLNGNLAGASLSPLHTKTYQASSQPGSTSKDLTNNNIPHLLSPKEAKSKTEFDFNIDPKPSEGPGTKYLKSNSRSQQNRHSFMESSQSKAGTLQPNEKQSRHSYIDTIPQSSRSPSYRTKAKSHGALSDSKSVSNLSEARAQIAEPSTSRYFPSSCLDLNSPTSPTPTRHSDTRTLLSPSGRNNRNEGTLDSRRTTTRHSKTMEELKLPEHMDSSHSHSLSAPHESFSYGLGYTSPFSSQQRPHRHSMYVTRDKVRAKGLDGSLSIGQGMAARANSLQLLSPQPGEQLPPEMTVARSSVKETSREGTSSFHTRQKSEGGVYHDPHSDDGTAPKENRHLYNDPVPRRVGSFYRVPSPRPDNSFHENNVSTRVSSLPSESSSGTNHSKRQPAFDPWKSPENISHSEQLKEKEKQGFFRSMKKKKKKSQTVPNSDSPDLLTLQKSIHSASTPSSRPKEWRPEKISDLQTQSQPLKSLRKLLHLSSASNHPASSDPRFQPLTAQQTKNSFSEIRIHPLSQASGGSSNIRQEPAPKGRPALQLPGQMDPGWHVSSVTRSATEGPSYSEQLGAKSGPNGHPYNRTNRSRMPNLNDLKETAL
# Chain of Receptor tyrosine-protein kinase erbB-4 (Homo sapiens) (Q15303 whole entry): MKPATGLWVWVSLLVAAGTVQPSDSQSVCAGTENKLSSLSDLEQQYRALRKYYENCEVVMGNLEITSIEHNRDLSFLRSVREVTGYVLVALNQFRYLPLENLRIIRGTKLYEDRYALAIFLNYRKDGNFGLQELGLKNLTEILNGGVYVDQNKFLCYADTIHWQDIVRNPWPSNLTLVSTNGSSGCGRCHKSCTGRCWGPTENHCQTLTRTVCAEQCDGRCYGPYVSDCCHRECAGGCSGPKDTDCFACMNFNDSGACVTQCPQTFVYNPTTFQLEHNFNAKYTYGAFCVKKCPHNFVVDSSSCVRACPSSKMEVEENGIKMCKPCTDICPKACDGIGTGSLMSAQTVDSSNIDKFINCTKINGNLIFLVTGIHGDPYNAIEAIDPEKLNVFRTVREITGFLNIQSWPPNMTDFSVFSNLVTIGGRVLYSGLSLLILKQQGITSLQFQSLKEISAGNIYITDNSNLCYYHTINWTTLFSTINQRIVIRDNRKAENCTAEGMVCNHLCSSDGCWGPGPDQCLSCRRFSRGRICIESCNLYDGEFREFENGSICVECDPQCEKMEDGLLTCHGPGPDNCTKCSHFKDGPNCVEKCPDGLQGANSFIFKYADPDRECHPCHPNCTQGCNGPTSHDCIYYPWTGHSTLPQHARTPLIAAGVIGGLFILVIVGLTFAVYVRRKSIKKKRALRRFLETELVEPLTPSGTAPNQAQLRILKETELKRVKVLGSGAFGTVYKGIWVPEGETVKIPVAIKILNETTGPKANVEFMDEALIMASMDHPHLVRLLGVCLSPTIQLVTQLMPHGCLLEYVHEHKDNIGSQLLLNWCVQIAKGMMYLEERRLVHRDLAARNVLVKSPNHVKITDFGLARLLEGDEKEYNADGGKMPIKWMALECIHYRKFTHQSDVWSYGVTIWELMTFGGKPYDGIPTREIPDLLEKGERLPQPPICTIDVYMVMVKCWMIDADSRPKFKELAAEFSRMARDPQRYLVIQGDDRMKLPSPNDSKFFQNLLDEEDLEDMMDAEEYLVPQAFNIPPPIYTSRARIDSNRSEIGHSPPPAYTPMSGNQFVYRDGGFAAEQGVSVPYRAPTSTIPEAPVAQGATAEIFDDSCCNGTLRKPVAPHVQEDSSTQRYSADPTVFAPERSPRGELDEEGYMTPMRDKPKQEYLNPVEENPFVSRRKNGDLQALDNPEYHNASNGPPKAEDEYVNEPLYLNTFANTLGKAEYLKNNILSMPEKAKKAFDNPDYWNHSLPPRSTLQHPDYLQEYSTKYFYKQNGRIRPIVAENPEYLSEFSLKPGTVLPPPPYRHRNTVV
# Chain of Fibroblast growth factor receptor 2 (Homo sapiens) (P21802 22-821 limits assumed): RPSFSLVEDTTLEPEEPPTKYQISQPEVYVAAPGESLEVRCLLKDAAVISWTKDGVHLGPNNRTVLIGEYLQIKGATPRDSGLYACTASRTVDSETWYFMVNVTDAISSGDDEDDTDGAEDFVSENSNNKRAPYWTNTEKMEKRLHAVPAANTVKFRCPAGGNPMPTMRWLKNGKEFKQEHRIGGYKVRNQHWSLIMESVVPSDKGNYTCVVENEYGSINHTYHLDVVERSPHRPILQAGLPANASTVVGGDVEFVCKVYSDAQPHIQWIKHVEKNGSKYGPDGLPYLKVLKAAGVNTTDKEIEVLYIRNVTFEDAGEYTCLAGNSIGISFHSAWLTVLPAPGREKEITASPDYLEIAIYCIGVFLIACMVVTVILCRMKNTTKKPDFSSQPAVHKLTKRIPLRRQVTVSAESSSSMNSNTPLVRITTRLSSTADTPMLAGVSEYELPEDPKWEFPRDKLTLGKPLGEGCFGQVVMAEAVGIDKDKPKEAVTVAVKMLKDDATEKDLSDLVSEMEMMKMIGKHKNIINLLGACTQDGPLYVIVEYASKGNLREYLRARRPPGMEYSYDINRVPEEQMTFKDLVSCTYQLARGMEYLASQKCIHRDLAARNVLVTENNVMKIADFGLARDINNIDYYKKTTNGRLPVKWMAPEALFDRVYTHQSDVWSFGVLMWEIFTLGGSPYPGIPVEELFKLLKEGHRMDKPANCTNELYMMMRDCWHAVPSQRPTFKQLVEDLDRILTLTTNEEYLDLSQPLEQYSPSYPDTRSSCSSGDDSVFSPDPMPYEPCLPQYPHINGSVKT
# Chain of Serine/threonine-protein kinase NIM1 (Homo sapiens) (Q8IY84 whole entry): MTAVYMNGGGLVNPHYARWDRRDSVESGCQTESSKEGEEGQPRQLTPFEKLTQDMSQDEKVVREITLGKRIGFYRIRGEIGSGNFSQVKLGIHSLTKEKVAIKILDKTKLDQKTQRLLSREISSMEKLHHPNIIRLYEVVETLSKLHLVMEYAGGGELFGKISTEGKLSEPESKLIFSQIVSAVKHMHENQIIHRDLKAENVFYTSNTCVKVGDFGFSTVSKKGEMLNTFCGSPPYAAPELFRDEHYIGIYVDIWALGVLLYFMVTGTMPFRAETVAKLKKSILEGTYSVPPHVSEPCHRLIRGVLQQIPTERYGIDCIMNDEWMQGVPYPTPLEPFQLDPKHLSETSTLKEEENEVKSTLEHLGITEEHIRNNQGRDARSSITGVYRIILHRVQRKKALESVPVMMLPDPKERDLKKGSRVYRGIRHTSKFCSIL
# Chain of Mitogen-activated protein kinase 4 (Homo sapiens) (P31152 whole entry): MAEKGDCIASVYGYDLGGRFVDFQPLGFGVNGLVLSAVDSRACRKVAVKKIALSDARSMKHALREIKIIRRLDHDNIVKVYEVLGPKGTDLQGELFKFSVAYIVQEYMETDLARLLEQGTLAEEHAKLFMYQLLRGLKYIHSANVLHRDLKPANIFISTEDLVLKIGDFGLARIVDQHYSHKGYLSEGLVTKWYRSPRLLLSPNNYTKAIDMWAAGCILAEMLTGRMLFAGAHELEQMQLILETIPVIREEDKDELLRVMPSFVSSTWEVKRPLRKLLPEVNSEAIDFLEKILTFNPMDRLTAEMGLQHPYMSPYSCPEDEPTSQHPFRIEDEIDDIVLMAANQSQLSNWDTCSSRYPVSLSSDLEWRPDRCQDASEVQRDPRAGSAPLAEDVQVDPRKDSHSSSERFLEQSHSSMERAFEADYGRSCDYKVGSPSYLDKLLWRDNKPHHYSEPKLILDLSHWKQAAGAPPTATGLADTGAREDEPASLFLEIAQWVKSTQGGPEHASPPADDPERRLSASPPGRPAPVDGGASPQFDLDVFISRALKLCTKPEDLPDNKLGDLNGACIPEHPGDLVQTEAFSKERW
# Chain of Aurora kinase A (O14965 whole entry): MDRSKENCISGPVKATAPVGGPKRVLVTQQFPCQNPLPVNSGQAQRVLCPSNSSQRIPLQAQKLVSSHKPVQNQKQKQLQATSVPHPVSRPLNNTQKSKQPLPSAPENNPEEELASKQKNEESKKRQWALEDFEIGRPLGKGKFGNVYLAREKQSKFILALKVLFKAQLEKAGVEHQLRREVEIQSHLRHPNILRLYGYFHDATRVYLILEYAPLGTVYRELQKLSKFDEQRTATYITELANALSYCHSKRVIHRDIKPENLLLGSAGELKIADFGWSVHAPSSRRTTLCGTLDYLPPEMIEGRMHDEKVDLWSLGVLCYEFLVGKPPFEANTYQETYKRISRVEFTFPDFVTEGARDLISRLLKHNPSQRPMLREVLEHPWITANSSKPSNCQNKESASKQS
smiles,measurement,setting,value
CN1C(=O)c2sccc2N(C)c2nc(Nc3ccc(S(N)(=O)=O)cc3)ncc21,IC50,[1],34 nM
same,Activity,[2],79%
same,Activity,[3],85%
same,Activity,[4],100%
same,Activity,[5],79%
same,Activity,[6],80%
same,Activity,[7],100%
same,Activity,[8],100%
same,Activity,[9],100%
same,Activity,[10],91%
same,Activity,[11],84%
same,Activity,[12],61%
same,Activity,[13],88%
same,Activity,[14],88%
same,Activity,[15],100%
same,Activity,[16],100%
same,Activity,[17],93%
same,Activity,[18],85%
same,IC50,Aurora kinase A,19.4 nM
same,inhibition,HepG2,Active
same,bioavailability,[19],39.5%
same,Activity,Mus musculus,inactive
same,Activity,[20],Toxic
